One may read the pIC50 as the IC50 on a negative log10 scale, so that one unit is a factor of ten. What is called Inhibition is the change of the read-out against control, counted positive when it falls. Read a high Inhibition as strong suppression.

pIC50: −log10 of the molar value.

The values that follow come from ChEMBL document CHEMBL1135583, “Activity of bisphosphonates against Trypanosoma brucei rhodesiense” (J Med Chem, 2002).

Data set [1] can be described thus: 50% lethal dose for inhibition of KB cells growth. Format: cell-based. The settings on record: human, read-out: LD50 (the source's name). The method in brief: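 KB cell line growth measured over a dose-response series by the Alamar blue method. The LD50 is the concentration lethal to 50% of KB cells. The highest level tested was 300 μg/mL; ">" means no inhibition at that level.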

Data set [2] deals with Trypanosoma brucei rhodesiense. Description: In vitro growth inhibition of bloodstream-form Trypanosoma brucei rhodesiense Trypomastigotes. Format: functional, organism-based. The method in brief: (§1)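 Bloodstream-form T. b. rhodesiense trypomastigotes, strain STIB 900, grown in vitro with the bisphosphonate. IC50 taken as the drug concentration that cuts parasite proliferation by 50%.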

For data set [3], the system named is Trypanosoma brucei rhodesiense. Description: Predicted pIC50 against Trypomastigotes Brucei rhodesiense. Format: functional, organism-based. The method in brief: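 QSAR prediction from a bisphosphonate training set. Structures geometry-optimized by steepest-descent, conjugate-gradient and Newton–Raphson minimization with no internal constraints. Each molecule aligned by rms fit of its P–C–P backbone to the lowest-energy conformer of the template. Models validated by leave-one-out cross-validation.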

The nature of data set [4]: Therapeutic index measured as the ratio of LD50 (KB cells) to IC50 (T.b. rhodesiense). The format is cell-based. Conditions: trypanosoma brucei rhodesiense, KB cells versus T. b. rhodesiense; read-out: TI. Put shortly:
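KB cell growth inhibition measured by Alamar blue to give LD50, the dose lethal to 50% of cells; highest level tested 300 μg/mL. Index computed as LD50 (KB cells) / IC50 (T. b. rhodesiense).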

Data set [5] concerns Trypanosoma brucei rhodesiense. Description: Log IC50 brucei Trypomastigotes. The format is functional, organism-based. The method in brief: as §1
Data set [6] has as its system Trypanosoma brucei rhodesiense. Description: (§2) In vitro rescue of growth inhibition of Trypanosoma uM of compound. Format: functional.
Data set [7] concerns Trypanosoma brucei rhodesiense. The data set can be described thus: 50% inhibitory concentration against Trypanosoma brucei rhodesiense. Format: functional, organism-based. Put shortly:
as §1

Data set [8] relates to Trypanosoma brucei rhodesiense. The data set is described as §2. Format: functional. The source holds these as a separate data set.
Data set [9] concerns Trypanosoma brucei rhodesiense. The description is as §2. Format: functional. This is another data set of the same source.
Data set [10] relates to Trypanosoma brucei rhodesiense. The description is as §2. Format: functional. This is another data set of the same source.
Data set [11] relates to Trypanosoma brucei rhodesiense. Described as §2. Format: functional. This is another data set of the same source.
Data set [12] deals with Trypanosoma brucei rhodesiense. The data set is described as §2. The format is functional. This is another data set of the same source.
The subject of data set [13] is Trypanosoma brucei rhodesiense. Description: Percent inhibition of Trypanosoma brucei rhodesiense at 27.85 uM of risedronate along with FPP. The format is functional.
Data set [14] concerns Trypanosoma brucei rhodesiense. Description: Percent inhibition of Trypanosoma brucei rhodesiense at 83.54 uM of risedronate along with FPP. The format is functional.
For data set [15], the system named is Trypanosoma brucei rhodesiense. The data set can be described thus: In vitro growth inhibition of Trypanosoma brucei rhodesiense (risedronate + FPP). The format is functional, organism-based.
Data set [16] relates to Trypanosoma brucei rhodesiense. Description: Percent inhibition of Trypanosoma brucei rhodesiense at 9.27 uM of risedronate along with FPP. The format is functional.
In data set [17] the test system is Trypanosoma brucei rhodesiense. Description: Percent inhibition of Trypanosoma brucei rhodesiense at 83.54 uM of risedronate along with GPP. Format: functional.
The test system of data set [18] is Trypanosoma brucei rhodesiense. The data set can be described thus: Percent inhibition of Trypanosoma brucei rhodesiense at 1.03 uM of risedronate along with GPP. The format is functional.
The subject of data set [19] is Trypanosoma brucei rhodesiense. The data set can be described thus: Percent inhibition of Trypanosoma brucei rhodesiense at 27.85 uM of risedronate along with GPP. Format: functional.
In data set [20] the test system is Trypanosoma brucei rhodesiense. The data set can be described thus: In vitro growth inhibition of Trypanosoma brucei rhodesiense (risedronate + GPP). The format is functional, organism-based.
For data set [21], the system named is Trypanosoma brucei rhodesiense. The data set can be described thus: Percent inhibition of Trypanosoma brucei rhodesiense at 9.27 uM of risedronate along with GPP. Format: functional.
Data set [22] deals with Trypanosoma brucei rhodesiense. Description: Percent inhibition of Trypanosoma brucei rhodesiense at 3.09 uM of risedronate along with GPP. The format is functional. The method in brief: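 Rescue assay with bloodstream-form trypomastigotes (strain STIB900) seeded at 1 × 10^5/mL in HMI-18 medium with 20% HIFCS. Bisphosphonate was given as three-fold serial dilutions from 83.5 μM, in triplicate. Geranyl pyrophosphate was added at a final 12.5 μg/mL. Plates were incubated for 72 h at 37 °C in 5% CO2-air, then Alamar Blue was added for 4 h and fluorescence read at 530/585 nm.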

Data set [23] deals with Trypanosoma brucei rhodesiense. The data set can be described thus: In vitro rescue of growth inhibition of Trypanosoma brucei rhodesiense [risedronate + farnesol(12.5 ug/mL)]. The format is functional, organism-based.
Data set [24] has as its system Trypanosoma brucei rhodesiense. Description: In vitro rescue of growth inhibition of Trypanosoma uM of risedronate along with farnesol (12.5 ug/mL). Format: functional.

With `CCCCCNC(P(=O)(O)O)P(=O)(O)O` [(PENTYLAMINO)METHYLENEDIPHOSPHONIC ACID], the CC50 in [1] was > 1150 µM. Moreover, the pIC50 in [2] and in data set [3] was 4.30 in each case. In addition, the selectivity ratio in [4] is > 23.
For the molecule `CCCCCCCCCCCC(O)(P(=O)(O)O)P(=O)(O)O`, the CC50 in [1] was found to be 492 µM. For the same molecule, the pIC50 in data set [2] and in data set [5] was 5.70 in each case. The selectivity ratio in data set [4] worked out at 246.
Turning to `Nc1ccc(CC(O)(P(=O)(O)O)P(=O)(O)O)cc1`, the CC50 in [1] was determined as 218 µM. Moreover, in data set [3], the pIC50 was 4.40. Also, the selectivity ratio in data set [4] was found to be 5.
Take `O=P(O)(O)C(Nc1ccc(Br)cn1)P(=O)(O)O`: the CC50 in data set [1] turned out to be 87 µM. Moreover, the pIC50 in data set [2] and in [3] was 4.40 throughout. Moreover, in data set [4], the selectivity ratio came out at 2.
As for `CCCCCCCCCCC(O)(P(=O)(O)O)P(=O)(O)O`, the CC50 in [1] is > 806 µM. Further, the pIC50 in data set [2] and in data set [5] was 5.10 in each case. Moreover, the selectivity ratio in data set [4] was > 101.
In the case of `Cc1cccnc1NC(P(=O)(O)O)P(=O)(O)O`, the CC50 in data set [1] was determined as 187 µM. Also, the pIC50 in data set [2] and in [3] was 6.15 each time. The selectivity ratio in data set [4] was 267.
Regarding `CCN(CC)C(P(=O)(O)O)P(=O)(O)O` [(DIETHYLAMINO)METHYLENEDIPHOSPHONIC ACID], in data set [1], the CC50 came out at 809 µM. The pIC50 in [2] and in [3] was 4.46 in each case. In addition, the selectivity ratio in data set [4] was determined as 24.
`O=P(O)(O)C(O)(CSc1ccncc1)P(=O)(O)O`: in data set [1], the CC50 was > 746 µM. Further, the pIC50 in [3] was 4.70. The selectivity ratio in [4] is > 38.
On to `NCCCCCC(O)(P(=O)(O)O)P(=O)(O)O` [NERIDRONIC ACID], for which the CC50 in [1] worked out at 680 µM. In data set [5], the pIC50 is 4.50. The selectivity ratio in data set [4] was 21.
With `O=P(O)(O)C(Nc1ccc(Cl)cn1)P(=O)(O)O`, in data set [1], the CC50 is > 992 µM. For the same molecule, the pIC50 in data set [2] and in data set [3] was 4.27 each time. Further, the selectivity ratio in data set [4] is > 19.
For the molecule `CCCC(O)(P(=O)(O)O)P(=O)(O)O`, in data set [1], the CC50 was > 967 µM. The pIC50 in data set [3] is 4.04. Besides, in [4], the selectivity ratio was > 11.
On the same counts, the results for `O=P(O)(O)C(O)(Cc1c[nH]cn1)P(=O)(O)O` are 41 µM, 5.07 and 5.
On the same counts, the results for `O=P(O)(O)C(O)(Cc1ccccn1)P(=O)(O)O` are 13.9 µM, 6.66 and 63.
Turning to `CC(N)CC(O)(P(=O)(O)O)P(=O)(O)O` (stereo unspecified), the CC50 in [1] amounted to 977 µM. Also, the pIC50 in data set [2] and in [3] was 5.11 each time. In addition, the selectivity ratio in data set [4] was 125.
Turning to `O=P(O)(O)C(O)(Cc1cccnc1)P(=O)(O)O` [RISEDRONIC ACID], the Inhibition in [6] amounted to 100%; in data set [8] it was 19.3%; in data set [9] it was 86.49%; in [10] it was 100%; in [11] it was 0%; in data set [12], 23.49%. Besides, in data set [1], the CC50 was found to be 249 µM. Moreover, the pIC50 is 5.39 in data set [7] and 5.07 in data set [3]. The selectivity ratio in data set [4] came out at 29.
In the case of `NCCC(O)(P(=O)(O)O)P(=O)(O)O` [PAMIDRONIC ACID], the CC50 in [1] came out at 156 µM. The pIC50 in data set [2] and in data set [5] was < 4.00 throughout. In addition, the selectivity ratio in data set [4] is < 2.
Consider `CC(C)CCNC(P(=O)(O)O)P(=O)(O)O` [(ISOPENTYLAMINO)METHYLENEDIPHOSPHONIC ACID], for which, in data set [1], the CC50 is > 1150 µM. In addition, the pIC50 in [2] and in data set [3] was 3.99 each time. For the same molecule, the selectivity ratio in data set [4] is > 11.
On to `CC(C)=CCC/C(C)=C/CC/C(C)=C/COP(=O)(O)OP(=O)(O)O.O=P(O)(O)C(O)(Cc1cccnc1)P(=O)(O)O`, for which the values for the Inhibition in data set [13], in data set [14] and in data set [16] were 25.4%, 64.24% and 0%, respectively. Further, the pIC50 in [15] was 4.18.
In the case of `O=P(O)(O)C(NC1CCCCC1)P(=O)(O)O` [(CYCLOHEXYLAMINO)METHYLENEDIPHOSPHONIC ACID], the CC50 in [1] worked out at 271 µM. Further, the pIC50 in [2] and in [3] was 4.68 each time. In addition, in data set [4], the selectivity ratio was 13.
`CCCCCCCCCC(O)(P(=O)(O)O)P(=O)(O)O`: the CC50 in data set [1] was > 775 µM. The pIC50 in [2] and in data set [5] was 4.69 in each case. For the same molecule, the selectivity ratio in [4] was > 38.
On to `Cc1ccnc(NC(P(=O)(O)O)P(=O)(O)O)c1`, for which, in data set [1], the CC50 came to 127 µM. Besides, the pIC50 in data set [2] and in [3] was 6.21 throughout. Besides, the selectivity ratio in data set [4] was 208.
Take `O=P(O)(O)C(O)(Cc1ccccc1)P(=O)(O)O`: the CC50 in [1] was > 931 µM. Besides, the pIC50 in data set [3] was 4.67. Moreover, the selectivity ratio in [4] was > 44.
In the case of `CC(C)=CCC/C(C)=C/COP(=O)(O)OP(=O)(O)O.O=P(O)(O)C(O)(Cc1cccnc1)P(=O)(O)O`, the Inhibition in data set [17] worked out at 100%; in data set [18], 0%; in data set [19], 100%; in [21], 83.7%; in [22], 44.59%. Further, in data set [20], the negative logarithm of the IC50 (pIC50) was 5.43.
For the molecule `O=P(O)(O)C(O)(CCc1cccnc1)P(=O)(O)O`, in data set [1], the CC50 is > 804 µM. Moreover, the pIC50 in data set [2] and in [3] was 5.77 in each case. In data set [4], the selectivity ratio was > 473.
As for `CCCCCCCCNC(P(=O)(O)O)P(=O)(O)O` [(OCTYLAMINO)METHYLENEDIPHOSPHONIC ACID], in [1], the CC50 came out at 66.8 µM. Also, the pIC50 in data set [2] and in data set [5] was 5.77 each time. Further, the selectivity ratio in data set [4] was found to be 39.
With `CCCCC(O)(P(=O)(O)O)P(=O)(O)O`, in data set [1], the CC50 is > 1040 µM. Further, the pIC50 in data set [3] is 4.00. Also, in data set [4], the selectivity ratio is > 10.
In the case of `CCCCCC(O)(P(=O)(O)O)P(=O)(O)O`, the CC50 in data set [1] was > 993 µM. Besides, the pIC50 in [3] was 4.20. Moreover, in data set [4], the selectivity ratio was > 16.
Take `CCCCCN(C)CCC(O)(P(=O)(O)O)P(=O)(O)O` [IBANDRONIC ACID]: the CC50 in data set [1] is 10.1 µM. For the same molecule, the pIC50 in data set [2] and in [3] was 6.02 each time. In addition, the selectivity ratio in [4] was 10.
`CN(C)CCC(O)(P(=O)(O)O)P(=O)(O)O` [OLPADRONIC ACID]: the CC50 in [1] is > 1050 µM. The pIC50 in data set [3] is 5.27. In addition, the selectivity ratio in [4] is > 195.
With `CC(C)=CCC/C(C)=C/CC/C(C)=C/CO.O=P(O)(O)C(O)(Cc1cccnc1)P(=O)(O)O`, in data set [23], the pIC50 was < 4.08. The same molecule gave an Inhibition in data set [24] of 0%.
